pIC50: −log10 of the molar value. The source made the active and inactive calls. The calls are words filed in the database; no cut-off is given here. Residues, ends and D or L forms follow the SMILES beside them. *: point of attachment. X1 = O=C(c1ccc(-c2c3nc(c(-c4ccccc4)c4ccc([nH]4)c(-c4ccccc4)c4nc(c(-c5ccccc5)c5ccc2[nH]5)C=C4)CC3)cc1)*; Ahx = NCCCCCC(=O)O

T1 sequence (O14786 whole entry): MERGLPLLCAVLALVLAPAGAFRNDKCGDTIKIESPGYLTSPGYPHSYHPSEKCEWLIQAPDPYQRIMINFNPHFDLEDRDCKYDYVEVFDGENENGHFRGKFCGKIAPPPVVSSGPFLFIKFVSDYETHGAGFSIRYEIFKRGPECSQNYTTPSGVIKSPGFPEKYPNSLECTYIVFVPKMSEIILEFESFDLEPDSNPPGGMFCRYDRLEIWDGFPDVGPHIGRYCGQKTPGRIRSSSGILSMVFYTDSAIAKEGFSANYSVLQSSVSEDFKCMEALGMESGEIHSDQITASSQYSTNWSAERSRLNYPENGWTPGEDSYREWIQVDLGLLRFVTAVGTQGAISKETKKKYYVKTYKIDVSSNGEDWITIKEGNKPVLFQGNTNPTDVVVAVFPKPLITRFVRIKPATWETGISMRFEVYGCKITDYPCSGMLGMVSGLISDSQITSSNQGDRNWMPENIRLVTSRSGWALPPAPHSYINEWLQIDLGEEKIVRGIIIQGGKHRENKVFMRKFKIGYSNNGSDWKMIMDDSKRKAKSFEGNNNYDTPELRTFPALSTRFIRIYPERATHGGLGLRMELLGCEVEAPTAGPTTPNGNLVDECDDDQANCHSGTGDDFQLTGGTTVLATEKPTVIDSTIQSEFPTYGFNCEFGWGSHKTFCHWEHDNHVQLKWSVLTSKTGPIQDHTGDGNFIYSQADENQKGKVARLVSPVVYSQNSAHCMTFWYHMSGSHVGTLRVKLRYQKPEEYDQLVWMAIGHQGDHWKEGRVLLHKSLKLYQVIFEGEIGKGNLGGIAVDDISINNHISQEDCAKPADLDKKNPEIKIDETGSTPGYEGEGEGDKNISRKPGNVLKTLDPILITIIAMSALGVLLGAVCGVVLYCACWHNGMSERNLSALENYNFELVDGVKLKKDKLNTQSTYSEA

In the first assay the target is T1, Neuropilin-1 (Homo sapiens, UniProt O14786). Put plainly: Inhibition of biotinylated VEGF165 binding to recombinant NRP1 at 100 uM after 2 hrs by competitive binding assay. Summed up:
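NRP-1-coated wells were blocked with PBS/0.5% BSA for 1 h at 37 °C. Biotinylated VEGF165 was added with competitor at 100 µM for 2 h at room temperature, then washed. Detection used streptavidin-HRP, 20 min at room temperature, stop solution and OD at 450 nm. Results are absorbance relative to blocking-buffer-only wells, three wells per condition.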
One may read the inhibition as the change of the read-out against control, counted positive when it falls. As to `CC(=O)O[C@H](C)CNC(=O)C[C@H]1O[C@@H](CNCCNC(=N)N)[C@H]2OC(C)(C)O[C@H]21`, the inhibition result is “Active”. For `CC1(C)O[C@@H]2[C@H](O1)[C@H](CN[C@@H](CCCNC(=N)N)C(=O)O)O[C@@H]2CC(=O)NCCc1c[nH]c2ccccc12`, the inhibition result is “Active”.

For `CC(=O)O[C@H](C)CNC(=O)C[C@H]1O[C@@H](CNCc2nc3ccccc3[nH]2)[C@H]2OC(C)(C)O[C@H]21`, the inhibition result was “Active”. For `C[C@@H](O)CNC(=O)C[C@H]1O[C@@H](CNCCNc2ccccn2)[C@H]2OC(C)(C)O[C@H]21`, the inhibition result was “Active”. Take `CC1(C)O[C@@H]2[C@H](O1)[C@H](CNCCc1nc3ccccc3[nH]1)O[C@@H]2CC(=O)NCCc1c[nH]c2ccccc12`: the inhibition result is “Active”. On to `CC1(C)O[C@@H]2[C@H](O1)[C@H](CNCCNC(=N)N)O[C@@H]2CC(=O)NCCc1c[nH]c2ccccc12`, for which the inhibition result is “Active”.

For `CC1(C)O[C@@H]2[C@H](O1)[C@H](CN1CCN(C(=N)N)C1=O)O[C@@H]2CC(=O)NCCc1c[nH]c2ccccc12`, the inhibition entry was “Active”. Consider `COC(=O)[C@H](CCCNC(=N)N)NC[C@@H]1O[C@H](CC(=O)NCCc2c[nH]c3ccccc23)[C@@H]2OC(C)(C)O[C@@H]21`, for which the inhibition entry is “Active”. Regarding `CC(=O)O[C@H](C)CNC(=O)C[C@H]1O[C@@H](CNCc2ccncc2)[C@H]2OC(C)(C)O[C@H]21`, the inhibition result was “Active”. Still for that read-out and setting: under `C[C@@H](O)CNC(=O)C[C@H]1O[C@@H](CNCc2ccccc2)[C@H]2OC(C)(C)O[C@H]21` stands “Active”; under `CC1(C)O[C@@H]2[C@H](O1)[C@H](CNCCNC(=O)OCc1ccccc1)O[C@@H]2CC(=O)NCCc1c[nH]c2ccccc12`, “Active”. Turning to `CC(=O)O[C@H](C)CNC(=O)C[C@H]1O[C@@H](CNCCNC(=O)OCc2ccccc2)[C@H]2OC(C)(C)O[C@H]21`, the inhibition result is “Active”. Still for that read-out and setting: under `CC(=O)O[C@H](C)CNC(=O)C[C@H]1O[C@@H](CNCCc2nc3ccccc3[nH]2)[C@H]2OC(C)(C)O[C@H]21` stands “Active”. Regarding `CC1(C)O[C@@H]2[C@H](O1)[C@H](CN(CCN/C(=N/C(=O)OCc1ccccc1)NC(=O)OCc1ccccc1)/C(=N/C(=O)OCc1ccccc1)NC(=O)OCc1ccccc1)O[C@@H]2CC(=O)NCCc1c[nH]c2ccccc12`, the inhibition result is “Active”. For `CC1(C)O[C@@H]2[C@H](O1)[C@H](CNCCNc1ccccn1)O[C@@H]2CC(=O)NCCc1c[nH]c2ccccc12`, the inhibition entry is “Active”. For the molecule `CC(C)(C)OC(=O)/N=C(/NC(=O)OC(C)(C)C)N1CCN(C[C@@H]2O[C@H](CC(=O)NCCc3c[nH]c4ccccc34)[C@@H]3OC(C)(C)O[C@@H]32)C1=O`, the inhibition entry was “Active”. As to `CC(C)C[C@H](NC(=O)[C@H](Cc1c[nH]c2ccccc12)NC(=O)[C@@H](NC(=O)[C@H](C)NC(=O)CCCCCNC(=O)c1ccc(-c2c3nc(c(-c4ccccc4)c4ccc([nH]4)c(-c4ccccc4)c4nc(c(-c5ccccc5)c5ccc2[nH]5)C=C4)CC3)cc1)[C@@H](C)O)C(=O)N1CCC[C@H]1C(=O)N1CCC[C@H]1C(=O)N[C@@H](CCCNC(=N)N)C(=O)O` ({X1-Ahx}-ATWLPPR-OH), the inhibition result was “Active”. Take H-ATWLPPR-OH: the inhibition result is “Active”. On to `CC(C)(C)OC(=O)/N=C(\NCCNC[C@@H]1O[C@H](CC(=O)NCCc2c[nH]c3ccccc23)[C@@H]2OC(C)(C)O[C@@H]21)NC(=O)OC(C)(C)C`, for which the inhibition result is “Active”. Regarding `CC(=O)O[C@H](C)CNC(=O)C[C@H]1O[C@@H](CNCCN/C(=N\C(=O)OC(C)(C)C)NC(=O)OC(C)(C)C)[C@H]2OC(C)(C)O[C@H]21`, the inhibition entry was “Active”.

In the case of `C[C@@H](O)CNC(=O)C[C@H]1O[C@@H](CN(CCNC(=N)N)C(=N)N)[C@H]2OC(C)(C)O[C@H]21`, the inhibition entry was “Active”. As to `CC(=O)O[C@H](C)CNC(=O)C[C@H]1O[C@@H](CNCCN)[C@H]2OC(C)(C)O[C@H]21`, the inhibition entry is “Active”. On to `COC(=O)[C@H](CCCNC(=N)N)NC[C@@H]1O[C@H](CC(=O)NC[C@@H](C)OC(C)=O)[C@@H]2OC(C)(C)O[C@@H]21`, for which the inhibition entry was “Active”.

Regarding `CC1(C)O[C@@H]2[C@H](O1)[C@H](CNCc1nc3ccccc3[nH]1)O[C@@H]2CC(=O)NCCc1c[nH]c2ccccc12`, the inhibition result is “Active”. For the molecule `CC(=O)O[C@H](C)CNC(=O)C[C@H]1O[C@@H](CNCCNc2ccccn2)[C@H]2OC(C)(C)O[C@H]21`, the inhibition entry was “Active”. Still for that read-out and setting: under `CC1(C)O[C@@H]2[C@H](O1)[C@H](CNCCNc1ncccn1)O[C@@H]2CC(=O)NCCc1c[nH]c2ccccc12` stands “Active”; under `C[C@@H](O)CNC(=O)C[C@H]1O[C@@H](CNCc2nc3ccccc3[nH]2)[C@H]2OC(C)(C)O[C@H]21`, “Active”. On to `CC1(C)O[C@@H]2[C@H](O1)[C@H](CNCc1ccncc1)O[C@@H]2CC(=O)NCCc1c[nH]c2ccccc12`, for which the inhibition result was “Active”. On the same count and under the same terms, under `C[C@@H](O)CNC(=O)C[C@H]1O[C@@H](CN[C@@H](CCCNC(=N)N)C(=O)O)[C@H]2OC(C)(C)O[C@H]21` stands “Active”; under `CC(=O)O[C@H](C)CNC(=O)C[C@H]1O[C@@H](CN(CCN/C(=N/C(=O)OCc2ccccc2)NC(=O)OCc2ccccc2)/C(=N/C(=O)OCc2ccccc2)NC(=O)OCc2ccccc2)[C@H]2OC(C)(C)O[C@H]21`, “Active”.

`CC1(C)O[C@@H]2[C@H](O1)[C@H](CNCCN)O[C@@H]2CC(=O)NCCc1c[nH]c2ccccc12`: the inhibition result is “Active”. Still for that read-out and setting: under `CC1(C)O[C@@H]2[C@H](O1)[C@H](CN(CCNC(=N)N)C(=N)N)O[C@@H]2CC(=O)NCCc1c[nH]c2ccccc12` stands 65%; under `C[C@@H](O)CNC(=O)C[C@H]1O[C@@H](CNCc2ccncc2)[C@H]2OC(C)(C)O[C@H]21`, “Active”.

As to `C[C@@H](O)CNC(=O)C[C@H]1O[C@@H](CNCCc2nc3ccccc3[nH]2)[C@H]2OC(C)(C)O[C@H]21`, the inhibition result was “Active”.

As to `CC1(C)O[C@@H]2[C@H](O1)[C@H](CNCc1ccccc1)O[C@@H]2CC(=O)NCCc1c[nH]c2ccccc12`, the inhibition result was “Active”.

In another assay the target is T1, Neuropilin-1. Briefly: Displacement of biotinylated VEGF165 from recombinant NRP1 after 2 hrs by competitive binding assay. Summed up: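 Plates coated overnight at room temperature with recombinant chimeric NRP-1 in PBS, then blocked with PBS/0.5% BSA for 1 h at 37 °C. Biotinylated VEGF165 (5 ng/mL; 110 pM), with heparin present, competed with increasing competitor concentrations for 2 h at room temperature. Bound label was detected with streptavidin-HRP, 20 min at room temperature, then stopped and read at 450 nm. IC50 was derived by the median effect method.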
Broadly, the pIC50 is the negative decadic logarithm of the IC50, by convention in mol/L. With `CC(C)C[C@H](NC(=O)[C@H](Cc1c[nH]c2ccccc12)NC(=O)[C@@H](NC(=O)[C@H](C)NC(=O)CCCCCNC(=O)c1ccc(-c2c3nc(c(-c4ccccc4)c4ccc([nH]4)c(-c4ccccc4)c4nc(c(-c5ccccc5)c5ccc2[nH]5)C=C4)CC3)cc1)[C@@H](C)O)C(=O)N1CCC[C@H]1C(=O)N1CCC[C@H]1C(=O)N[C@@H](CCCNC(=N)N)C(=O)O` ({X1-Ahx}-ATWLPPR-OH), the pIC50 is 3.77. As to `CC1(C)O[C@@H]2[C@H](O1)[C@H](CN(CCNC(=N)N)C(=N)N)O[C@@H]2CC(=O)NCCc1c[nH]c2ccccc12`, the pIC50 is 4.04.

In the next assay the target is T1, Neuropilin-1. Briefly: Inhibition of VEGF binding to NRP1 expressed in CHO cells. The assay is classed as cell-based.
Take H-ATWLPPR-OH: the pIC50 was 4.72.

For the origin of these results see ChEMBL document CHEMBL1157934, “Sugar-based peptidomimetics as potential inhibitors of the vascular endothelium growth factor binding to neuropilin-1” (Bioorg Med Chem, 2010).
